Results collected from several papers.
CNR1: Cannabinoid receptor 1 (CNR1, Homo sapiens, UniProt P21554)
HTR2A: 5-hydroxytryptamine receptor 2A (HTR2A, Homo sapiens, UniProt P28223)
Oprm1: Mu-type opioid receptor (Oprm1, Mus musculus, UniProt P42866)

The Ki of `CC(C)(NC(=O)c1nn(CCCCCF)c2ccccc12)c1cccc(C(N)=O)c1` is reported as 68 nM (CNR1; ligand displacement; radioligand; cell membranes).
For `CCCCC/C=C\C/C=C\C/C=C\Cc1ccccc1CCCC(=O)N[C@H](C)CO`, the EC50 was 607 nM (CNR1; β-arrestin recruitment; agonist).
For `O=C(O)C(F)(F)OC(F)(F)C(F)(F)OC(F)(F)C(F)(F)OC(F)(F)C(F)(F)C(F)(F)C(F)(F)F`, the Kd was 20 nM (Fatty acid-binding protein, brain (Homo sapiens, UniProt O15540); ligand displacement; fluorescence).
`O=c1c2cc(Cl)ccc2[nH]c(=S)n1Cc1cccnc1` has an IC50 of 2600 nM (HTR2A; cell-free assay).
`CCCCC/C=C\[C@H](C)/C=C\C/C=C\Cc1ccccc1CCCC(=O)N[C@H](C)CO` has an EC50 of 1960 nM (CNR1; β-arrestin recruitment; agonist).
`O=c1cc(CSc2ccc(N=Cc3ccc(F)cc3)cc2)occ1O` has an IC50 of 53500 nM (PPO3 (Agaricus bisporus, UniProt C7FF04); enzyme activity; inhibitor; absorbance).
`CCCCCc1ccccc1C/C=C\C/C=C\C/C=C\CCCC(=O)N[C@H](C)CO` gave an EC50 of 3440 nM (CNR1; β-arrestin recruitment; agonist).
For `CC(C)[C@@H](CN1CCc2ccccc2C1)NC(=O)Cc1c[nH]c2ccccc12`, the Ki was 1240 nM (Oprm1; ligand displacement; radioligand).
For `CC[C@H](C)[C@H](NC(=O)[C@H](CCC(=O)O)NC(=O)[C@H](C)NC(=O)[C@H](CCCCN)NC(=O)[C@H](CC(C)C)NC(=O)[C@@H](NC(=O)[C@H](CCC(=O)O)NC(=O)[C@@H](NC(=O)[C@H](CCC(=O)O)NC(=O)[C@H](CC(=O)O)NC(=O)[C@H](C)NC(=O)[C@@H](NC(=O)[C@@H](NC(=O)[C@H](C)NC(=O)[C@H](C)NC(=O)CCNC(=O)[C@@H](N)CCCCNC(=O)CCCC[C@@H]1SC[C@@H]2NC(=O)N[C@@H]21)C(C)C)[C@@H](C)O)[C@@H](C)O)C(C)C)C(=O)N[C@@H](CO)C(=O)N[C@@H](CCCCN)C(=O)N[C@@H](C)C(=O)N[C@H](C(=O)N[C@@H](CCCCN)C(=O)N[C@@H](CCC(N)=O)C(=O)N[C@H](C(=O)N[C@@H](CCC(N)=O)C(=O)N[C@@H](CCC(=O)O)C(=O)N[C@@H](CCC(=O)O)C(=O)N[C@@H](CC(=O)O)C(=O)N1CCC[C@H]1C(=O)N[C@@H](CC(N)=O)C(N)=O)C(C)C)C(C)C`, the Kd was 4600 nM (Myc proto-oncogene protein (MYC, Homo sapiens, UniProt P01106); binding; BLI).
`c1cncc([C@@H]2CCCN2)c1` has a Ki of 334 nM (Neuronal acetylcholine receptor; alpha4/beta2 (Rattus norvegicus, UniProt P09483+P12390); cell-free assay; radioligand).
`COc1cc2c3c(c1OC)-c1c(OC)ccc(Cl)c1CC3N(C)CC2` (racemic) gave a Ki of 893 nM (HTR2A; cell-free assay; radioligand).
The Ki of `CC(C)(NC(=O)c1nn(Cc2ccc(C#N)cc2)c2ccccc12)c1cccc(C(N)=O)c1` is reported as 98 nM (CNR1; ligand displacement; radioligand; cell membranes).
For `CC[C@H](C)[C@@H](C(=O)N1CCC[C@H]1c1nccs1)N(C)C(=O)[C@H](CC(C)C)N(C)C(=O)[C@H](Cc1ccc(OC)cc1)N(C)C(=O)/C=C(\C)OC`, the IC50 was 11600 nM (CNR1; β-arrestin recruitment; antagonist).
`COc1cc2c(cc1OC)CN(CCc1ccc(NC(=O)c3cccc4c(=O)c5cccc(OC)c5[nH]c34)cc1)CC2` gave a Ki of over 10000 nM (Kappa-type opioid receptor (OPRK1, Homo sapiens, UniProt P41145); cell-free assay).
The Ki of `CC(C)[C@H](CN1CCc2ccccc2C1)NC(=O)c1cccc(-c2cccc(O)c2)c1` is reported as 3100 nM (Oprm1; ligand displacement; radioligand).
With `CCCCCn1nc(C(=O)NC(C)(C)c2cccc(C(N)=O)c2)c2ccccc21` the Ki was 250 nM (CNR1; ligand displacement; radioligand; cell membranes).
`CCOC(=O)c1ccc(OC(=O)CCCCCN=C(N)N)cc1` gave an IC50 of 157 nM (Vitamin K-dependent protein C (PROC, Homo sapiens, UniProt P04070); enzyme activity; inhibitor).
